Source: ChEMBL document CHEMBL1125797, “Synthesis, characterization and myocardial uptake of cationic bis(arene)technetium(I) complexes” (J Med Chem, 1991)

Columns and labels:
Rattus norvegicus [1] = assay: Biodistribution of compound in rat liver at 1440 min after intravenous administration; assay type: ADME, organism-based; details: in vivo, 24 h
Outline: (§1)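 Time course in Sprague-Dawley rats after lateral tail-vein injection of the 99mTc complex in normal saline (~12.5 μCi/mL) at ~25 μCi/kg. Tissues were sampled at the stated times, washed with saline, blotted, weighed and γ-counted to give percent injected dose per g. Values are averages of male and female rats.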

Rattus norvegicus [2] = assay: Biodistribution of compound in rat heart at 45 min after intravenous administration; assay type: ADME, organism-based; details: in vivo, 0.75 h; outline: as §1
Rattus norvegicus [3] = assay: Biodistribution of compound in rat kidney at 360 min after intravenous administration; assay type: ADME, organism-based; details: in vivo, 6 h; outline: as §1
Rattus norvegicus [4] = assay: Biodistribution of compound in rat bone at 5 min after intravenous administration; assay type: ADME, organism-based, Bone element; details: in vivo; outline: as §1
Rattus norvegicus [5] = assay: Biodistribution of compound in rat lungs at 180 min after intravenous administration; assay type: ADME, organism-based, Lung; details: in vivo, 3 h
Outline: (§2)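 Rats received the 99mTc complex in normal saline (~12.5 μCi/mL) by lateral tail vein injection at ~25 μCi/kg and were killed by cervical dislocation at the stated time. Tissues were washed with saline, blotted, weighed and γ-counted to give percent injected dose/g. Time-course values are averages of male and female rats.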

Rattus norvegicus [6] = assay: Biodistribution of compound in rat urine at 360 min after intravenous administration; assay type: ADME, organism-based; details: in vivo, 6 h; outline: as §2
[7] = Biodistribution of compound in rat muscle after 5 min of administration; assay type: ADME, organism-based, Muscle tissue; details: in vivo; outline: as §2
Rattus norvegicus [8] = assay: Biodistribution of compound in rat bone at 1440 min after intravenous administration; assay type: ADME, organism-based, Bone element; details: in vivo, 24 h; outline: as §1
Rattus norvegicus [9] = assay: Biodistribution of compound in rat kidney at 90 min after intravenous administration; assay type: ADME, organism-based; details: in vivo, 1.5 h; outline: as §1
Rattus norvegicus [10] = species on record: Rattus norvegicus; assay: The compound was tested for the plasma binding in rat; assay type: ADME, organism-based
Rattus norvegicus [11] = assay: Biodistribution of compound in rat liver at 180 min after intravenous administration; assay type: ADME, organism-based; details: in vivo, 3 h; outline: as §1
Rattus norvegicus [12] = assay: Biodistribution of compound in rat lungs at 5 min after intravenous administration; assay type: ADME, organism-based, Lung; details: in vivo; outline: as §2
Rattus norvegicus [13] = assay: Biodistribution of compound in rat blood at 360 min after intravenous administration; assay type: ADME, organism-based; details: in vivo, 6 h; outline: as §1
Rattus norvegicus [14] = assay: Biodistribution of compound in rat bone at 45 min after intravenous administration; assay type: ADME, organism-based, Bone element; details: in vivo, 0.75 h; outline: as §1
Rattus norvegicus [15] = assay: Biodistribution of compound in rat muscle at 1440 min after intravenous administration; assay type: ADME, organism-based, Muscle tissue; details: in vivo, 24 h; outline: as §2
Rattus norvegicus [16] = assay: Biodistribution of compound in rat eye at 1440 min after intravenous administration; assay type: ADME, organism-based; details: in vivo, 24 h; outline: as §1
Rattus norvegicus [17] = assay: Biodistribution of compound in rat bone marrow at 360 min after intravenous administration; assay type: ADME, organism-based; details: in vivo, 6 h; outline: as §1
Rattus norvegicus [18] = assay: Biodistribution of compound in rat heart at 5 min after intravenous administration; assay type: ADME, organism-based; details: in vivo; outline: as §1
Rattus norvegicus [19] = assay: Biodistribution of compound in rat kidney at 180 min after intravenous administration; assay type: ADME, organism-based; details: in vivo, 3 h; outline: as §1
Rattus norvegicus [20] = assay: Biodistribution of compound in rat blood at 5 min after intravenous administration; assay type: ADME, organism-based; details: in vivo; outline: as §1
Rattus norvegicus [21] = assay: Biodistribution of compound in rat liver at 5 min after intravenous administration; assay type: ADME, organism-based; details: in vivo; outline: as §2
Rattus norvegicus [22] = assay: Biodistribution of compound in rat kidney after 5 min of administration; assay type: ADME, organism-based; details: in vivo
Outline: (§3)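 Female Sprague-Dawley rats (150–200 g) received the 99mTc complex in normal saline (~12.5 μCi/mL) via a lateral tail vein at ~25 μCi/kg. They were killed by cervical dislocation 5 min after injection. Tissues were washed with saline, blotted, weighed and γ-counted, and the read-out was percent injected dose per g tissue.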

Rattus norvegicus [23] = assay: Biodistribution of compound in rat lungs at 90 min after intravenous administration; assay type: ADME, organism-based, Lung; details: in vivo, 1.5 h; outline: as §2
Rattus norvegicus [24] = assay: Biodistribution of compound in rat bone marrow at 5 min after intravenous administration; assay type: ADME, organism-based; details: in vivo; outline: as §1
Rattus norvegicus [25] = assay: Biodistribution of compound in rat liver after 5 min of administration; assay type: ADME, organism-based; details: in vivo; outline: as §3
Rattus norvegicus [26] = assay: Biodistribution of compound in rat gonads at 45 min after intravenous administration; assay type: ADME, organism-based, Gonad; details: in vivo, 0.75 h; outline: as §1
Rattus norvegicus [27] = assay: Biodistribution of compound in rat liver at 360 min after intravenous administration; assay type: ADME, organism-based; details: in vivo, 6 h; outline: as §2
Rattus norvegicus [28] = assay: Biodistribution of compound in rat kidney at 5 min after intravenous administration; assay type: ADME, organism-based; details: in vivo; outline: as §1
Rattus norvegicus [29] = assay: Biodistribution of compound in rat heart at 360 min after intravenous administration; assay type: ADME, organism-based; details: in vivo, 6 h; outline: as §1
Rattus norvegicus [30] = assay: Biodistribution of compound in rat brain after 5 min of administration; assay type: ADME, organism-based; details: in vivo
Rattus norvegicus [31] = assay: Biodistribution of compound in rat heart at 180 min after intravenous administration; assay type: ADME, organism-based; details: in vivo, 3 h; outline: as §1
Rattus norvegicus [32] = assay: Biodistribution of compound in rat eye at 90 min after intravenous administration; assay type: ADME, organism-based; details: in vivo, 1.5 h; outline: as §1
Rattus norvegicus [33] = assay: Biodistribution of compound in rat bone at 360 min after intravenous administration; assay type: ADME, organism-based, Bone element; details: in vivo, 6 h; outline: as §1
Rattus norvegicus [34] = assay: Biodistribution of compound in rat lungs at 1440 min after intravenous administration; assay type: ADME, organism-based, Lung; details: in vivo, 24 h; outline: as §2
Rattus norvegicus [35] = assay: Biodistribution of compound in rat muscle at 360 min after intravenous administration; assay type: ADME, organism-based, Muscle tissue; details: in vivo, 6 h; outline: as §2
Rattus norvegicus [36] = assay: Biodistribution of compound in rat muscle at 45 min after intravenous administration; assay type: ADME, organism-based, Muscle tissue; details: in vivo, 0.75 h; outline: as §2

Bis(1,3,5-trimethylbenzene)technetium showed a Dose/g (Rattus norvegicus [1]) of 0.3 % dose/organ, a Dose/g (Rattus norvegicus [2]) of 1.2 % dose and a Dose/g (Rattus norvegicus [3]) of 0.9 % dose. For the same substance, the Dose/g (Rattus norvegicus [4]) was 3.5 % dose/organ, the Dose/g (Rattus norvegicus [5]) was 0.48 % dose/organ and the Dose/ml (Rattus norvegicus [6]) was 16 % dose. It also gave a Dose/g [7] of 0.35%, a Dose/g (Rattus norvegicus [8]) of 0.8 % dose/organ and a Dose/g (Rattus norvegicus [9]) of 2 % dose/organ. It also gave a Plasma binding (Rattus norvegicus [10]) of 11%, a Dose/g (Rattus norvegicus [11]) of 1.9 % dose/organ and a Dose/g (Rattus norvegicus [12]) of 1.15 % dose/organ. It also gave a Dose/ml (Rattus norvegicus [13]) of 0.52 % dose, a Dose/g (Rattus norvegicus [14]) of 1.8 % dose/organ and a Dose/g (Rattus norvegicus [15]) of 25 % dose/organ. It also gave a Dose/g (Rattus norvegicus [16]) of 0.01 % dose/organ, a Dose/g (Rattus norvegicus [17]) of 0.09 % dose/organ and a Dose/g (Rattus norvegicus [18]) of 1.37 % dose. The Dose/g (Rattus norvegicus [19]) was 1.9 % dose, the Dose/ml (Rattus norvegicus [20]) was 2.67 % dose and the Dose/g (Rattus norvegicus [21]) was 10.4 % dose/organ. For the same substance, the Dose/g (Rattus norvegicus [22]) was 7.9%, the Dose/g (Rattus norvegicus [23]) was 0.6 % dose/organ and the Dose/g (Rattus norvegicus [24]) was 0.37 % dose/organ. The Dose/g (Rattus norvegicus [25]) was 0.98%, the Dose/g (Rattus norvegicus [26]) was 0.86 % dose and the Dose/g (Rattus norvegicus [27]) was 0.8 % dose/organ. The Dose/g (Rattus norvegicus [28]) was 13.6 % dose, the Dose/g (Rattus norvegicus [29]) was 1.14 % dose and the Dose/g (Rattus norvegicus [30]) was 0.1%. For the same substance, the Dose/g (Rattus norvegicus [31]) was 1 % dose, the Dose/g (Rattus norvegicus [32]) was 0.044 % dose and the Dose/g (Rattus norvegicus [33]) was 1.3 % dose. The Dose/g (Rattus norvegicus [34]) was 0.2 % dose/organ, the Dose/g (Rattus norvegicus [35]) was 29 % dose/organ and the Dose/g (Rattus norvegicus [36]) was 26 % dose/organ.
